# Measured values from PubChem BioAssay AID624016 (Broad Institute, 2012).
# The source made the active and inactive calls.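 Rule for the calls: active = fitted curve reaching 35% inhibition at both 405 and 600 nm absorbance, in duplicate, within twice the top valid dose; inactive = the rest, including signal rising instead of falling.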
# Tested on: not listed separately
# Test: P. aeruginosa growth delay under iron chelation, dose response, absorbance 405 nm, dry powder, set 4 (AID 624016)
# Details: P. aeruginosa + EDDHA, pyoverdine absorbance 405 nm, 24-30 h; at 16 µM (top of the series)
# Procedure, shortened: (§1)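 Test system: P. aeruginosa ATCC 15692 cells. Quantity: bacterial inoculum at final OD600 of 0.0000005. Buffer or medium: succinate M9, pH 7.0, 2 µM EDDHA. Dosing: 3-fold compound dilution series prepared from 10 mM stock. Timing: 24-30 h exposure at 37 °C. Detection: absorbance 405 nm, pyoverdine.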
row,SMILES,"activity change, negative = inhibition"
1,Cc1ccc(C(C#N)c2ccccc2OC(F)(F)F)nc1C#N (configuration not stated),-24.9% (inactive)

# Same assay, conditions: P. aeruginosa + EDDHA, pyoverdine absorbance 405 nm, 24-30 h; at 50 µM (top of the series)
row,SMILES,"activity change, negative = inhibition"
1,N#CC(c1ccc(C(F)(F)F)c(Cl)n1)c1ccc(Cl)cc1Cl (configuration not stated),15.9% (inactive)
2,CCCCC(C#N)c1ccc(Cl)cc1Cl (configuration not stated),-5.19% (inactive)
3,CCCC(C#N)c1ccc(Cl)cc1 (configuration not stated),-8.71% (inactive)
4,N#Cc1cccc(C(C#N)c2ccc(Cl)cc2F)n1 (configuration not stated),-15.5% (inactive)
5,N#CC(c1ccc(C(F)(F)F)cc1)c1ccc(C(F)(F)F)c(Cl)n1 (configuration not stated),2.24% (inactive)
6,CC(C#N)(c1ccc(Cl)cc1)c1ccc(C(F)(F)F)cn1 (configuration not stated),-4.71% (inactive)
7,CCCCC(C#N)c1ccc(Cl)cc1 (configuration not stated),-0.817% (inactive)
8,CCCCC(C#N)c1ccc(Cl)cc1F (configuration not stated),5.25% (inactive)
9,N#CC(c1ccc(F)cc1)c1ccc(C(F)(F)F)c(Cl)n1 (configuration not stated),-4.12% (inactive)
10,CC(C)CC(C#N)c1ccc(Cl)cc1 (configuration not stated),-16.3% (inactive)
11,CCCCC(C#N)c1ccc(F)cc1 (configuration not stated),-0.303% (inactive)
12,N#Cc1ccc(C(C#N)c2ccc(Cl)cc2Cl)nc1 (configuration not stated),-0.009% (inactive)
13,CCCCC(C#N)c1ccccc1OC(F)(F)F (configuration not stated),-2.91% (inactive)
14,N#CC(c1ccc(C(F)(F)F)c(Cl)n1)c1ccccc1OC(F)(F)F (configuration not stated),-6.71% (inactive)
15,CCCCC(C#N)c1ccc(C(F)(F)F)cc1 (configuration not stated),-3.25% (inactive)
16,N#CC(c1ccc(C(F)(F)F)cc1)c1cccc(Cl)n1 (configuration not stated),-4.32% (inactive)
17,N#CC(c1ccc(Cl)cc1)c1ccc(C(F)(F)F)c(Cl)n1 (configuration not stated),20.6% (inactive)
18,N#CC(c1ccc(Cl)cc1Cl)c1ncccc1Cl (configuration not stated),1.29% (inactive)
19,N#CC(c1cccc(C(F)(F)F)n1)c1ccccc1OC(F)(F)F (configuration not stated),-7.92% (inactive)
20,N#CC(c1ccc(Cl)cc1)c1ccc(C(F)(F)F)cn1 (configuration not stated),3.24% (inactive)

# Tested on: P. aeruginosa + EDDHA, pyoverdine absorbance 405 nm, 24-30 h
# Test: as above
# Details: not given
# Procedure, shortened: as §1
row,SMILES,AC35
1,N#CC(c1cccc(Cl)n1)c1ccc(Cl)cc1F (configuration not stated),22.3 µM
2,N#CC(c1cccc(C(F)(F)F)n1)c1ccc(Cl)cc1F (configuration not stated),15 µM
3,N#CC(c1ccc(C(F)(F)F)cc1)c1cccc(C(F)(F)F)n1 (configuration not stated),> 50 µM (inactive)
4,N#CC(c1ccc(F)cc1)c1cccc(C(F)(F)F)n1 (configuration not stated),28.9 µM
5,N#CC(c1ccc(Cl)cc1)c1ncccc1Cl (configuration not stated),10.7 µM
6,N#CC(c1ccc(Cl)cc1)c1cccc(C(F)(F)F)n1 (configuration not stated),8.64 µM
